Data set [1] relates to Portulaca oleracea. In words: Herbicidal activity against Portulaca oleracea assessed as inhibition of fresh weed plant weights at 800 g ai/ha using pre-emergence treatment protocol under field trials conditions measured 30 days post soil treatment relative to untreated control. Format: functional. As to conditions: 720 h. A digest of the protocol:
(§1)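 Field pre-emergence trial. Treatments were applied to the soil surface within 24 h after maize planting, at 300, 400, 600 and 800 g a.i. ha^-1. Fresh weight of aerial plant parts was measured 30 days later, and percent inhibition calculated relative to the water-sprayed control.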

The subject of data set [2] is Eleusine indica. The experiment in a line: Herbicidal activity against Eleusine indica assessed as inhibition of fresh weed plant weights at 150 g ai/ha using pre-emergence treatment protocol under greenhouse conditions relative to untreated control. Format: functional. Put shortly:
(§2)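 Pre-emergence test in plastic pots kept in a greenhouse at 22-25 °C. Fresh weight of aerial plant parts was measured 20 days later, and percent inhibition calculated relative to water-sprayed controls. Metolachlor served as the positive control. Three replicates were run per concentration.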

Data set [3] deals with Convolvulus arvensis. In words: Herbicidal activity against Convolvulus arvensis assessed as inhibition of fresh weed plant weights at 800 g ai/ha using pre-emergence treatment protocol under field trials conditions measured 30 days post soil treatment relative to untreated control. As to conditions: 720 h. It counts as functional. A digest of the protocol: as §1
For data set [4], the system named is Zea mays. In words: Toxicity against Zea mays var. SHEN DAN 17 (maize) assessed induction of crop injury at 600 g ai/ha using pre-emergence treatment protocol under field trials conditions measured 30 days post soil treatment. It counts as organism-based. As to conditions: in vivo, other, 720 h. Put shortly:
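Pre-emergence application to soil surface within 24 h after maize planting, at 300, 400, 600 or 800 g a.i. ha^-1. Fresh weight of aerial plant parts measured 30 days later; percentage inhibition calculated relative to water-sprayed control.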

For data set [5], the system named is Digitaria sanguinalis. In words: Herbicidal activity against Digitaria sanguinalis (hairy crabgrass) assessed as inhibition of fresh weed plant weights at 300 g ai/ha using pre-emergence treatment protocol under field trials conditions measured 30 days post soil treatment relative to untreated control. As to conditions: 720 h. Format: functional. Put shortly: as §1

Data set [6] deals with Echinochloa crus-galli. In words: Herbicidal activity against Echinochloa crus-galli (barnyard grass) assessed as inhibition of root growth at […] measured 7 days post treatment. As to conditions: 168 h, read-out: GI. Details: dose or concentration left out as unconfirmed. It counts as functional.
The subject of data set [7] is Convolvulus arvensis. The experiment in a line: Herbicidal activity against Convolvulus arvensis assessed as inhibition of fresh weed plant weights at 600 g ai/ha using pre-emergence treatment protocol under field trials conditions measured 30 days post soil treatment relative to untreated control. As to conditions: 720 h. It counts as functional. Put shortly: as §1

The subject of data set [8] is Eleusine indica. In words: Herbicidal activity against Eleusine indica assessed as inhibition of fresh weed plant weights at 400 g ai/ha using pre-emergence treatment protocol under field trials conditions measured 30 days post soil treatment relative to untreated control. As to conditions: 720 h. Format: functional. A digest of the protocol:
as §1

Data set [9] has as its system Portulaca oleracea. The experiment in a line: Herbicidal activity against Portulaca oleracea assessed as inhibition of fresh weed plant weights at 300 g ai/ha using pre-emergence treatment protocol under greenhouse conditions relative to untreated control. Format: functional. A digest of the protocol:
as §2

The subject of data set [10] is Echinochloa crus-galli. The experiment in a line: Herbicidal activity against Echinochloa crus-galli (barnyard grass) assessed as inhibition of fresh weed plant weights at 600 g ai/ha using pre-emergence treatment protocol under greenhouse conditions relative to untreated control. It counts as functional. Put shortly:
as §2

For data set [11], the system named is Portulaca oleracea. The experiment in a line: Herbicidal activity against Portulaca oleracea assessed as inhibition of fresh weed plant weights at 300 g ai/ha using pre-emergence treatment protocol under field trials conditions measured 30 days post soil treatment relative to untreated control. Format: functional. As to conditions: 720 h. Put shortly:
as §1

In data set [12] the test system is Portulaca oleracea. The experiment in a line: Herbicidal activity against Portulaca oleracea assessed as inhibition of fresh weed plant weights at 600 g ai/ha using pre-emergence treatment protocol under greenhouse conditions relative to untreated control. It counts as functional. Put shortly:
as §2

Data set [13] relates to Portulaca oleracea. In words: Herbicidal activity against Portulaca oleracea assessed as inhibition of fresh weed plant weights at 150 g ai/ha using pre-emergence treatment protocol under greenhouse conditions relative to untreated control. It counts as functional. Put shortly:
as §2

Data set [14] relates to Digitaria sanguinalis. In words: Herbicidal activity against Digitaria sanguinalis (hairy crabgrass) assessed as inhibition of fresh weed plant weights at 300 g ai/ha using pre-emergence treatment protocol under greenhouse conditions relative to untreated control. It counts as functional. Put shortly:
as §2

The test system of data set [15] is Portulaca oleracea. In words: Herbicidal activity against Portulaca oleracea assessed as inhibition of root growth at […] measured 7 days post treatment. Format: functional. Also noted: dose or concentration left out as unconfirmed. As to conditions: 168 h, read-out: GI.
For data set [16], the system named is Digitaria sanguinalis. In words: Herbicidal activity against Digitaria sanguinalis (hairy crabgrass) assessed as inhibition of fresh weed plant weights at 800 g ai/ha using pre-emergence treatment protocol under field trials conditions measured 30 days post soil treatment relative to untreated control. It counts as functional. As to conditions: 720 h. A digest of the protocol:
as §1

In the case of `Cc1nn(CC(F)(F)F)c(CS(=O)(=O)C2=NOC(C)(C)C2)c1Cl`, the inhibition (usually how much of the control response was suppressed) at 800 g/ha is 100% in data set [1], 40% in data set [3] and 100% in data set [16]. Also, the inhibition at 150 g/ha in data set [2] came to 97%; in [13] it was 70%. This molecule displayed an Activity in data set [4] of 0%. Also, the inhibition at 300 g/ha in data set [5] worked out at 95%; in [9], 97%; in data set [11], 80%; in data set [14], 97%. For the same molecule, the inhibition of growth in [6] amounted to 62%; in data set [15], 63%. The inhibition at 600 g/ha in data set [7] came out at 27%; in [10] it was 100%; in data set [12], 99%. In addition, the inhibition at 400 g/ha in data set [8] amounted to 98%.

The record behind these values is ChEMBL document CHEMBL3046055, “Synthesis and herbicidal activity of novel N-(2,2,2)-trifluoroethylpyrazole derivatives” (J Agric Food Chem, 2010).
